TAAR1 agonist = human TAAR1 agonism | activation, % at 3 µM | CHO RD-HGA16 TAAR1, Fluo-8 calcium fluorescence; vehicle wells 0%, saturating PEA agonist 100% | Q96RJ0 | actives 0.99% (n = 360,000);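 active means activation above the mean activation of all test compounds in the run plus 3 SD, cut at about 38% in these data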
Target sequence (Q96RJ0 whole entry, looked up): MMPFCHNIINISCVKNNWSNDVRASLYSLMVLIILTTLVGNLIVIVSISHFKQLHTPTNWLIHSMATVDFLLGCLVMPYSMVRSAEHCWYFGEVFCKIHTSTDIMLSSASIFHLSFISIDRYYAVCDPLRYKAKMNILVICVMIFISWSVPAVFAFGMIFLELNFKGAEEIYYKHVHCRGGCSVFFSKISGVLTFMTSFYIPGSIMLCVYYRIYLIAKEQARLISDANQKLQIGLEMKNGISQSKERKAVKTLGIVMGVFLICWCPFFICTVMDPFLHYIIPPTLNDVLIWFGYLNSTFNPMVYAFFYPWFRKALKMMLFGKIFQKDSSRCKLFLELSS
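Test system: RD-HGA16 (CHO) cells co-expressing Gα16 and hTAAR1 | Doses: Single dose, 3 µM | Schedule: 17-24 h seeding, 75 min 37 °C dye, 30 min RT | Evaluation: % activation from peak over basal fluorescence ratio, DMSO-to-PEA scaled | Technique: Kinetic Fluo-8 calcium fluorescence | Benchmarks: Low control DMSO, high control PEA (EC100)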
TAAR1 antagonist = antagonists of human TAAR1; CHO RD-HGA16 TAAR1, Fluo-8 calcium fluorescence, antagonist; inhibition, % at 3 µM; actives 1.5% (n = 360,000); AID 624466;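 active means inhibition above a per-plate cutoff, the mean inhibition of test compounds on that plate plus 3 SD, cut at about 49% in these data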
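Assay system: RD-HGA16 CHO cells with stable hTAAR1 and Gα16 / Reagent: EC80 β-phenethylamine stimulus / Doses: 3 µM, single point / Timing: dye loading 75 min at 37 °C, then 30 min room temperature / Measured by: Fluo-8 intracellular calcium dye fluorescence, real-time kinetic reads / Controls: vehicle wells and EC80 agonist wells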
GPR7 antagonist = human neuropeptides B/W receptor 1 antagonism; P48145; GPR7-expressing cells, fluorescence antagonist assay; inhibition, % at 4.4 µM; actives 1.1% (n = 290,000); AID 1861; in the data active means inhibition above about 16%, passing the limit was not always enough;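 further: cells stimulated with the agonist NPW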
Target sequence (P48145 whole entry, looked up): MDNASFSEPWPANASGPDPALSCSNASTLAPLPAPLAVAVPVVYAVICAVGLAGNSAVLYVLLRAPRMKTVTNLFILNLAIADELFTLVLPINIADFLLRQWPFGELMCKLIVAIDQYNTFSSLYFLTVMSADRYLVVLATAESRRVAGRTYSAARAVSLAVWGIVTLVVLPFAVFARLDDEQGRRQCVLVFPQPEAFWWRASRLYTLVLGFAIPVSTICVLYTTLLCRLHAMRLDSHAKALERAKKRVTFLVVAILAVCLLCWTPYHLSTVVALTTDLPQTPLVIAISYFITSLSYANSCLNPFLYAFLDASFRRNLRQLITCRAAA
CHO parental Ca = counter-screen for OX1R antagonists: effect in parental CHO cells. AID 463079. inhibition, % at 5.6 µM. parental CHO-K1, ATP-induced calcium, Fluo-8 fluorescence. actives 0.63% (n = 330,000);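 active means inhibition above that plate's mean sample inhibition plus 3 SD, cut at about 26% in these data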
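Material: Parental CHO cells | Reagent: ATP | Compound dosing: Single nominal dose of 5.6 µM per compound | Detection: Intracellular calcium via Fluo-8 no-wash fluorescent dye | Read-out: % inhibition of ATP-induced calcium mobilization | Benchmarks: Low control ATP plus DMSO, high control DMSO only | Replicates: Singlicate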
OX1R antag-1 = blocks the human orexin 1 receptor; CHO/OX1R cells, Fluo-8 calcium fluorescence, orexin A; inhibition, % at 5 µM; actives 0.43% (n = 330,000);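 active means inhibition above its plate's threshold, mean inhibition of all tested compounds on the plate plus 3 SD, cut at about 37% in these data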
OX1R antag-2 = antagonists of human orexin 1 receptor (OX1R); O43613; OX1R-expressing cells, FRET antagonist read-out; inhibition, % at 6.6 µM; actives 1.8% (n = 330,000); in the data active means inhibition mostly above about 38%, no sharp cut-off; inactive means mostly below about 40%
GPR7 antag cf = confirmation of human GPR7 antagonists. shares compounds with GPR7 antagonist. GPR7-expressing cells, calcium fluorescence antagonist mode. inhibition, % at 4.4 µM. actives 52% (n = 2,400). AID 1952; in the data active means inhibition above about 24%;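 further: stimulated with the GPR7 agonist NPW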
MCHR1 antagonist = antagonizes human MCHR1, a GPR7 antagonist counter-screen; shares compounds with GPR7 antagonist; MCHR1-expressing cells, fluorescence antagonist assay; inhibition, % at 4.4 µM; actives 62% (n = 2,400); AID 2148; in the data active means inhibition above about 22%
OX1R Fluo8 conf = confirmation of human orexin 1 receptor antagonists | shares compounds with OX1R antag-1 | inhibition, % at 5 µM | CHO/OX1R cells, orexin A calcium Fluo-8 fluorescence | actives 38% (n = 1,100) | AID 492963; in the data active means inhibition above about 29%
CHO Ca triplic = counter-screen for OX1R antagonists: effect in parental CHO cells; shares compounds with OX1R antag-1; parental CHO-K1, ATP-induced calcium, Fluo-8 fluorescence; inhibition, % at 5.6 µM; actives 9.3% (n = 1,100);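 active means inhibition above a per-plate limit, the mean inhibition of that plate's test compounds plus 3 SD, cut at about 25% in these data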
TAAR1 ag conf = human TAAR1 agonism, confirmed; shares compounds with TAAR1 agonist; CHO RD-HGA16 TAAR1, Fluo-8 calcium fluorescence; scaled: DMSO 0%, maximal phenethylamine 100%; activation, % at 3 µM; actives 82% (n = 2,400); AID 651783;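 active means activation above a cutoff set at the run's mean compound activation plus 3 SD, cut at about 39% in these data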
Ga16 ag counter = nonselective agonist in parental cells, TAAR1 agonist counter-screen; shares compounds with TAAR1 agonist; CHO-Ga16 parental, Fluo-8 calcium fluorescence; normalized to maximal ATP response, DMSO zero; activation, % at 3 µM; actives 50% (n = 2,400);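 active means activation above the run cutoff, the mean activation over all tested wells plus 3 SD, cut at about 12% in these data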
TAAR1 desens = human TAAR1 agonist that also desensitizes the receptor; shares compounds with TAAR1 agonist; CHO RD-HGA16 hTAAR1, Fluo-8 calcium, beta-PEA response inhibition; inhibition, % at 3 µM; actives 46% (n = 2,400);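 active means inhibition above the run cutoff, the mean inhibition of all test compounds plus 3 SD, cut at about 49% in these data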;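 further: beta-PEA stimulus applied at its EC80; loss of beta-PEA calcium signal after compound pretreatment read as receptor desensitization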
Ga16 nonsel ant = counter-screen for TAAR1 agonists: nonselective Ga16 antagonists; CHO-Ga16 ATP-induced calcium, Fluo-8 fluorescence; shares compounds with TAAR1 agonist; actives 39% (n = 2,400); inhibition, % at 3 µM;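 active means inhibition above the plate's mean compound inhibition plus 3 SD, computed per plate, cut at about 22% in these data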
Large screens that a line does not name were inactive (follow-up assays come after a bar, where shown). Most compounds without a hit are left out; they make up all but 4.5% or so of the library.

O=C(O)CCC(=O)Nc1ccc(-c2nc3ccc(C(=O)c4ccccc4)cc3[nH]2)cc1	none
COc1cccc(-c2cnc(C(O)c3cc(C)c(OC)c(C)c3)[nH]2)c1 (configuration not stated)	none (no result: GPR7 antagonist, CHO parental Ca, OX1R antag-1, OX1R antag-2)
O=C(Nc1ccccc1Cl)c1cc(C2CCCCN2C(=O)CCCc2ccccc2)on1 (configuration not stated)	none (no result: GPR7 antagonist, CHO parental Ca, OX1R antag-1, OX1R antag-2)
Cc1ccc(C(CC(=O)N2CCNCC2)c2ccccc2)c(O)c1C (configuration not stated)	GPR7 antagonist 33 | GPR7 antag cf inactive | MCHR1 antagonist inactive | OX1R Fluo8 conf 41 | CHO Ca triplic 31
Nc1ccc(-c2nc3ccc(-c4nc5ccccc5o4)cc3[nH]2)cc1	none | OX1R Fluo8 conf inactive | CHO Ca triplic inactive
Cc1ccc2nc(-c3ccncc3)cc(-c3ccccc3)c2c1	none
Cc1ccc(NS(=O)(=O)c2ccc(C(=O)NCc3ccccn3)cc2)cc1	TAAR1 agonist 96, GPR7 antagonist 30 | GPR7 antag cf 44 | MCHR1 antagonist 33 | TAAR1 ag conf 110 | Ga16 ag counter 60 | TAAR1 desens 54 | Ga16 nonsel ant 31
COc1ccc(C(=S)N2CCN(c3ccccc3C)CC2)cc1OC	none (no result: GPR7 antagonist, CHO parental Ca, OX1R antag-1, OX1R antag-2)
Cc1ccc(C(C#N)c2ccc(C(=O)c3ccc(F)cc3)cc2)cc1 (configuration not stated)	none | OX1R Fluo8 conf inactive | CHO Ca triplic inactive
CCOC(=O)c1c(-c2ccc(-c3ccccc3)cc2)csc1NC(=O)CNCCN(C)C	GPR7 antagonist 34 | GPR7 antag cf 60 | MCHR1 antagonist 75 | OX1R Fluo8 conf 36 | CHO Ca triplic inactive
O=C(C[n+]1cccc(/C=N/O)c1)NC(=O)Nc1ccccc1	none (no result: GPR7 antagonist, CHO parental Ca, OX1R antag-1, OX1R antag-2)
O=C1NC[C@@H](CCCCN2C[C@H](Cc3ccc(O)cc3)N(CCc3ccc(O)cc3)C(=O)C2=O)N(CCc2ccccc2)C1=O	none (no result: GPR7 antagonist, CHO parental Ca, OX1R antag-1, OX1R antag-2)
COc1cccc(CNCC(O)COc2ccc(C(=O)c3ccccc3)cc2)c1 (configuration not stated)	none
O=C(c1c(F)c(F)c(F)c(F)c1F)N1CCN(c2cccc(C(F)(F)F)c2)CC1	none
COC(=O)[C@]12C[C@H](CC(=O)NCCCN3CCCC3=O)C(=O)N(CCC3=CCCCC3)C1=C[C@H](COCc1ccccc1)O[C@@H]2C	none (no result: GPR7 antagonist, CHO parental Ca, OX1R antag-1, OX1R antag-2)
O=S(=O)(NC1CCCC1)c1ccc(S(=O)(=O)NC2CCCC2)cc1	TAAR1 agonist 57, GPR7 antagonist 43 | GPR7 antag cf 51 | MCHR1 antagonist 33 | TAAR1 ag conf 45 | Ga16 ag counter 24 | TAAR1 desens inactive | Ga16 nonsel ant 32
COC(=O)[C@]12C[C@H](CC(=O)NCc3ccc(C)o3)C(=O)N(Cc3ccccc3)C1=C[C@H](C(C)C)O[C@@H]2C1CC1	none (no result: GPR7 antagonist, CHO parental Ca, OX1R antag-1, OX1R antag-2)
CCCOC(=O)C[N+](C)(C)CCOC1CC2CCC1(C)C2(C)C (configuration not stated)	none
O=C(N/N=C/c1c[nH]c2ccccc12)c1ccc2c(c1)OCCO2	none
O=C(CSc1nnc(NCc2ccccc2)s1)c1ccco1	none | OX1R Fluo8 conf inactive | CHO Ca triplic inactive
COc1cc(/C=C(\C#N)c2nc3ccccc3o2)ccc1O	TAAR1 agonist 58, TAAR1 antagonist 51, GPR7 antagonist 26 | GPR7 antag cf 36 | MCHR1 antagonist 46 | OX1R Fluo8 conf 56 | CHO Ca triplic 56
CCOC(=O)C1(C)CCN1C(=O)Cc1ccc(OC)cc1 (configuration not stated)	none (no result: GPR7 antagonist, CHO parental Ca, OX1R antag-1, OX1R antag-2)
CCOC(=O)Cn1c(=O)oc2cc(S(=O)(=O)Nc3ccc(F)cc3)ccc21	TAAR1 agonist 89, GPR7 antagonist 25, CHO parental Ca 23 | GPR7 antag cf 42 | MCHR1 antagonist 37 | TAAR1 ag conf 109 | Ga16 ag counter 69 | TAAR1 desens 52 | Ga16 nonsel ant 32
COc1cc(/C=C2\SC(=Nc3ccc(Cl)c(C(=O)O)c3)NC2=O)c(Br)c(Br)c1O	TAAR1 agonist 98, TAAR1 antagonist 76, GPR7 antagonist 40 (no result: CHO parental Ca, OX1R antag-1, OX1R antag-2) | GPR7 antag cf 28 | MCHR1 antagonist 48 | TAAR1 ag conf 49 | Ga16 ag counter 58 | TAAR1 desens 57 | Ga16 nonsel ant 70
O=C(CSc1nc2ncc(Br)cc2[nH]1)Nc1ccccc1-c1ccccc1	none
CCCCN1CC[C@H]2C=CC[C@@H](C(=O)Nc3ccc(Cl)c(C(F)(F)F)c3)[C@H]2C1=O	none (no result: GPR7 antagonist)
O=C(CN(C(=O)c1ccccc1Cl)C1CCCCC1)Nc1ccc(Cl)c([N+](=O)[O-])c1	none | OX1R Fluo8 conf inactive | CHO Ca triplic inactive
COC(=O)c1cccc(NC(=S)NCc2ccc(Cl)cc2)c1	none | OX1R Fluo8 conf inactive | CHO Ca triplic inactive
O=C(Oc1ccc(Cl)c2cccnc12)N1CCCCC1	OX1R antag-1 90 | OX1R Fluo8 conf inactive | CHO Ca triplic inactive
OCC1(CCc2ccccc2)CCN(Cc2cc(Cl)ccc2O)CC1	none
COc1ccc(/C=C2\SC(=O)NC2=S)cc1OC	none | OX1R Fluo8 conf inactive | CHO Ca triplic inactive
COc1ccc(Cl)cc1-c1cc(C(=O)Nc2ccc(C(C)(C)C)cc2)[nH]n1	none (no result: GPR7 antagonist, CHO parental Ca, OX1R antag-1, OX1R antag-2)
O=C(Nc1ccc(N2CCN(C(=O)c3ccccc3)CC2)cc1)c1ccc2c(c1)OCO2	none
Cc1cc(O)c(C(C)C)cc1C1(c2cc(C(C)C)c(O)cc2C)OC(=O)c2ccccc21	none | GPR7 antag cf inactive | MCHR1 antagonist inactive
CCc1nc2c(OCC(=O)c3ccc(F)cc3)cccn2c1N(C)C(=O)c1ccc(OC)cc1	none (no result: GPR7 antagonist, CHO parental Ca, OX1R antag-1, OX1R antag-2)
COc1cccc(CNS(=O)(=O)c2ccc(S(=O)(=O)NC3CC3)cc2)c1	none
Cc1ccc(CN2CCN(/N=C/C(Br)=C\c3ccccc3)CC2)cc1	none
CCc1nc2ccccc2n(CC)c1=O	none

From PubChem
